Assay results as given in PubChem BioAssay.
Calls of active or inactive are those of the source.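 Rule for the calls, unless noted: active = GFP response above 150% of the DMSO level; inconclusive = fewer than 70 events counted for a yeast strain; inactive = the rest.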

Key:
[1] = RPL19A-GFP modulators, yeast TOR pathway, confirmation, cell-based, S. cerevisiae, flow cytometry, cherry picks, mother/daughter gates (AID 2270;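 active = GFP response below 50% of the DMSO control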); conditions: S. cerevisiae RPL19A-GFP strain, 3 h, at 10 µM, stronger effect = lower value, 100 = same GFP as DMSO wells
[2] = LAP4-GFP expression modulators in yeast, confirmation, cell-based, cherry picks, flow cytometry, mother/daughter gates (AID 2271;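 active = GFP response above 150% of the DMSO control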;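 note: ratio of sample to DMSO plate mean so 100% equals DMSO level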); conditions: S. cerevisiae LAP4-GFP strain, 3 h, at 10 µM, stronger effect = higher value, 100 means same as DMSO control
Outline: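 Test system: GFP-fusion yeast strain / Amount: 0.2 OD600 cells / Buffer or medium: SC medium / Dosing: 10 µM single dose / Incubation: compound exposure 3 h at 30 °C, end-over-end rotation / Detection: HT flow cytometry, GFP fluorescence channel / Evaluation: median GFP fluorescence as percent of plate-mean DMSO wells / Control set: DMSO-only negative wells, rapamycin 400 ng/mL positive wells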

[3] = modulators of MEP2-GFP levels in yeast, confirmation, S. cerevisiae, flow cytometry GFP, cherry picks (AID 2272;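 active = GFP response above 150% of the DMSO control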;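 note: ratio of well signal to plate DMSO mean so 100% equals DMSO level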); conditions: S. cerevisiae MEP2-GFP strain, 3 h, at 10 µM, stronger effect = higher value
[4] = AGP1-GFP expression modulators, hit retest, confirmation, cell-based, flow cytometry, S. cerevisiae, cherry picks (AID 2273);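 note: median GFP channel fluorescence over the whole cell population gate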; conditions: S. cerevisiae AGP1-GFP strain, 3 h, at 10 µM
[5] = modulators of CIT2-GFP expression in yeast, confirmation, S. cerevisiae, GFP fusion, cherry picks, mother/daughter gates (AID 2274); conditions: S. cerevisiae CIT2-GFP strain, flow cytometry, 3 h, at 10 µM, stronger effect = higher value
[6] = measured here: daughter cell gate
[7] = measured here: mother cell gate
[8] = measured here: daughter cell gate response
[9] = measured here: mother cell gate response

Structure (SMILES) | GFP response vs DMSO [1] | GFP response vs DMSO [1, 6] [%] | GFP response vs DMSO [1, 7] [%] | GFP response relative to DMSO [2] | GFP response relative to DMSO [2, 8] [%] | GFP response relative to DMSO [2, 9] [%] | GFP response vs DMSO [3] | GFP response, % of DMSO [4] | GFP response, % of DMSO [5] | GFP response, % of DMSO [5, 6] [%] | GFP response, % of DMSO [5, 7] [%]
CC(=O)Nc1c(-c2ccc(F)cc2)nc2ccccn12 | 97.6% (inactive) | 99 | 95.8 | 106% (inactive) | 110 | 108 | 116% (inactive) | 106% (inactive) | 110% (inactive) | 114 | 108
Cc1cc(C)c(S(=O)(=O)ON2C(=O)c3ccccc3C2=O)cc1C | 88.4% (inactive) | 90.8 | 76.7 | 255% (active) | 209 | 252 | 114% (inactive) | 97.5% (inactive) | 102% (inactive) | 98.3 | 71.1
Cc1ccc(NC(=O)c2nc(S(=O)(=O)Cc3ccccc3)ncc2Cl)cc1 | 92% (inactive) | 92.5 | 89.8 | 141% (inactive) | 134 | 140 | 95.7% (inactive) | 100% (inactive) | 90% (inactive) | 89.9 | 85.8
O=C1c2cccc3c([N+](=O)[O-])ccc(c23)C(=O)N1O | 131% (inactive) | 136 | 124 | 249% (active) | 250 | 251 | 404% (active) | 132% (inactive) | 256% (active) | 247 | 223
Cc1ccccc1CN1CCSc2sccc2C1=O | 95.9% (inactive) | 94.2 | 97.3 | 106% (inactive) | 105 | 113 | 95.7% (inactive) | 97.2% (inactive) | 97.8% (inactive) | 94.8 | 98.7
Cc1ccc2[nH]c3c(=O)n(CC(=O)N4CCN(C)CC4)ncc3c2c1 | 95% (inactive) | 93.4 | 96.2 | 95.4% (inactive) | 96 | 96.1 | 98.3% (inactive) | 99.3% (inactive) | 101% (inactive) | 103 | 101
COc1ccc(N=Cc2nc(-c3ccccc3)oc2OC(C)=O)cc1 | 100% (inactive) | 99.1 | 101 | 107% (inactive) | 96.5 | 111 | 95.4% (inactive) | 94% (inactive) | 90.7% (inactive) | 90.9 | 88.6
Cc1cc(-c2csc3nc[nH]c(=S)c23)cc(C)c1C | 96.3% (inactive) | 98.1 | 95 | 112% (inactive) | 114 | 109 | 127% (inactive) | 118% (inactive) | 106% (inactive) | 110 | 104
COc1cc(/C=C2\C(=O)ON=C2c2ccccc2)cc(Br)c1O | 92.7% (inactive) | 95.6 | 88.3 | 114% (inactive) | 113 | 115 | 99.3% (inactive) | 92.7% (inactive) | 94.4% (inactive) | 95.8 | 89.3
COc1ccc2ccccc2c1/C=N/Nc1cccc(C(=O)O)c1 | 99.4% (inactive) | 98.6 | 100 | 98.2% (inactive) | 99.1 | 98.4 | 105% (inactive) | 102% (inactive) | 103% (inactive) | 101 | 102
Cc1c(Br)cc(C(=O)O)c(C)c1C | 94.4% (inactive) | 94.7 | 88 | 101% (inactive) | 101 | 102 | 94.7% (inactive) | 97.1% (inactive) | 97.3% (inactive) | 95.6 | 99.3
CCc1noc(C)c1C(=O)Nc1nc(-c2ccc(Cl)cc2Cl)cs1 | 95.6% (inactive) | 95.6 | 94 | 97.7% (inactive) | 96 | 97.4 | 103% (inactive) | 96.1% (inactive) | 94.4% (inactive) | 97.6 | 93.8
CCCCNC(=O)c1ccc2c(SCC(=O)O)c3c(nc2c1)CCCC3 | 98.7% (inactive) | 96.7 | 99 | 101% (inactive) | 104 | 97.5 | 99.5% (inactive) | 98% (inactive) | 97.8% (inactive) | 98.3 | 98
O=[N+]([O-])c1cc(CN2CCN(c3cccc(C(F)(F)F)c3)CC2)c2cccnc2c1O | 112% (inactive) | 96.4 | 104 | 234% (active) | 229 | 216 | 145% (inactive) | 116% (inactive) | 138% (inactive) | 117 | 131
O=[N+]([O-])c1cc(F)c2cccnc2c1O | 98.7% (inactive) | 93.3 | 96.7 | 219% (active) | 176 | 204 | 126% (inactive) | 125% (inactive) | 107% (inactive) | 101 | 104
COc1ccc(N2C(=O)C(Cl)=C(Nc3c(C)n(C)n(-c4ccccc4)c3=O)C2=O)cc1 | 102% (inactive) | 106 | 101 | 100% (inactive) | 101 | 101 | 99.5% (inactive) | 89% (inactive) | 92.1% (inactive) | 87.2 | 87.5
Cc1cccc(C)c1OCCOC(=O)c1n[nH]c2ccccc12 | 98.8% (inactive) | 97 | 100 | 96.5% (inactive) | 93.6 | 82.8 | 106% (inactive) | 91.9% (inactive) | 95% (inactive) | 96.4 | 93.3

Structure (SMILES) | GFP response vs DMSO [1] | GFP response vs DMSO [1, 6] [%] | GFP response vs DMSO [1, 7] [%] | GFP response relative to DMSO [2] | GFP response relative to DMSO [2, 8] [%] | GFP response relative to DMSO [2, 9] [%] | GFP response vs DMSO [3] | GFP response, % of DMSO [4] | GFP response, % of DMSO [5] | GFP response, % of DMSO [5, 6] [%] | GFP response, % of DMSO [5, 7] [%]
O=C1c2ccsc2SCCN1Cc1ccccc1 | 93.8% (inactive) | 92.9 | 94.8 | 112% (inactive) | 109 | 114 | 94.1% (inactive) | 101% (inactive) | 92.6% (inactive) | 91.7 | 90.2
COc1ccc(N2CCN(C(=O)c3ccc(Br)cc3)CC2)c([N+](=O)[O-])c1 | 114% (inactive) | 80.2 | 102 | 208% (active) | 131 | 192 | 132% (inactive) | 153% (active) | 105% (inactive) | 82.5 | 90.8
Cc1ccc(NC(=S)NCC23C=CC(O2)C2C(=O)N(c4ccc(C)cc4)C(=O)C23)cc1 (stereo not drawn) | 102% (inactive) | 101 | 102 | 105% (inactive) | 105 | 106 | 104% (inactive) | 98.9% (inactive) | 100% (inactive) | 98.1 | 101
N#C/C(=C\c1c(N2CCCCCC2)nc2ccccn2c1=O)C(=O)NCc1ccco1 | 96% (inactive) | 97.9 | 96.2 | 92.8% (inactive) | 96 | 92.9 | 98.3% (inactive) | 95.6% (inactive) | 96.9% (inactive) | 99.1 | 96.1
COc1ccc(OC)c(C(=O)/C=C/c2ccccc2C(F)(F)F)c1 | 97.6% (inactive) | 95.8 | 98.7 | 102% (inactive) | 103 | 103 | 105% (inactive) | 98.9% (inactive) | 94.7% (inactive) | 96.8 | 94.7
Cc1nn(C)c(C(=O)Sc2cccc(Cl)c2)c1[N+](=O)[O-] | 99.6% (inactive) | 97.6 | 99.4 | 126% (inactive) | 114 | 130 | 121% (inactive) | 102% (inactive) | 104% (inactive) | 103 | 101
Cc1ccc(S(=O)(=O)N2CCCC2C(=O)Oc2ccccc2)cc1 (stereo not drawn) | 98.8% (inactive) | 99.1 | 99.5 | 99.2% (inactive) | 99.2 | 99.3 | 100% (inactive) | 95.6% (inactive) | 98.3% (inactive) | 97.2 | 97.3
COc1ccc2c(c1)c(/C=C/c1cc[n+](C)cc1)cn2C | 105% (inactive) | 107 | 106 | 136% (inactive) | 143 | 134 | 162% (inactive) | 111% (inactive) | 150% (inactive) | 158 | 145
Cc1cc(O)c(C(=O)/C=C/c2ccccc2Br)c(=O)o1 | 90.3% (inactive) | 95.9 | 87.7 | 140% (inactive) | 137 | 144 | 97.8% (inactive) | 102% (inactive) | 95.2% (inactive) | 98.1 | 93.4
CCOC(=O)C(CC)Sc1ncnc2c1nnn2-c1ccc(F)cc1 (stereo not drawn) | 94.8% (inactive) | 95.1 | 95.8 | 101% (inactive) | 101 | 99.3 | 96.2% (inactive) | 94.8% (inactive) | 96.9% (inactive) | 97.2 | 97.3
CN1CCN(CCCCOc2ccccc2C=O)CC1 | 99.5% (inactive) | 97.8 | 101 | 97.4% (inactive) | 97.2 | 99.3 | 104% (inactive) | 102% (inactive) | 97.8% (inactive) | 94.8 | 98.7
CCSC1=NCCN1S(=O)(=O)c1ccc(F)cc1 | 98.8% (inactive) | 97.6 | 99 | 105% (inactive) | 101 | 106 | 103% (inactive) | 101% (inactive) | 93.4% (inactive) | 93.7 | 92.8
CCCN(CCC)S(=O)(=O)c1ccc(C(=O)Nc2nnc(-c3cc(OC)cc(OC)c3)o2)cc1 | 98.2% (inactive) | 99.4 | 99 | 91.5% (inactive) | 91.2 | 91.9 | 102% (inactive) | 93.9% (inactive) | 101% (inactive) | 101 | 101
CCc1nnc(NC(=O)c2ccc(S(=O)(=O)N(CCOC)CCOC)cc2)o1 | 95% (inactive) | 94.4 | 96.2 | 91.5% (inactive) | 96 | 90.8 | 96.2% (inactive) | 97.8% (inactive) | 99.7% (inactive) | 101 | 101
COCCCNC(=O)c1ccc2c3c(onc13)-c1ccccc1C2=O | 96.3% (inactive) | 102 | 92.9 | 132% (inactive) | 126 | 137 | 102% (inactive) | 83.6% (inactive) | 96.5% (inactive) | 103 | 90.2
O=C(CSc1ccc(Cl)cc1)Nc1cccc(-c2nc3ccccc3[nH]2)c1 | 97.8% (inactive) | 98 | 97.8 | 101% (inactive) | 97.9 | 101 | 99.5% (inactive) | 98% (inactive) | 96.4% (inactive) | 96.4 | 95.6
